# Screening results: PubChem, Johns Hopkins Ion Channel Center
# In the library only some 2.3% were active in any assay of this set; here they are far more common.
# TRPC6 act = activators of mouse TRPC6 channel; 0.13% of 310,000 active; B-score at 10 µM; HEK293-TRPC6 membrane potential dye fluorescence; hits give high values;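 active means B-score of the integrated fluorescence ratio above library mean plus 3 SD, and starting fluorescence ratio within library mean plus 5 SD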;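 further: higher score means more depolarization so channel activation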
# Target sequence (Q61143 whole entry, looked up): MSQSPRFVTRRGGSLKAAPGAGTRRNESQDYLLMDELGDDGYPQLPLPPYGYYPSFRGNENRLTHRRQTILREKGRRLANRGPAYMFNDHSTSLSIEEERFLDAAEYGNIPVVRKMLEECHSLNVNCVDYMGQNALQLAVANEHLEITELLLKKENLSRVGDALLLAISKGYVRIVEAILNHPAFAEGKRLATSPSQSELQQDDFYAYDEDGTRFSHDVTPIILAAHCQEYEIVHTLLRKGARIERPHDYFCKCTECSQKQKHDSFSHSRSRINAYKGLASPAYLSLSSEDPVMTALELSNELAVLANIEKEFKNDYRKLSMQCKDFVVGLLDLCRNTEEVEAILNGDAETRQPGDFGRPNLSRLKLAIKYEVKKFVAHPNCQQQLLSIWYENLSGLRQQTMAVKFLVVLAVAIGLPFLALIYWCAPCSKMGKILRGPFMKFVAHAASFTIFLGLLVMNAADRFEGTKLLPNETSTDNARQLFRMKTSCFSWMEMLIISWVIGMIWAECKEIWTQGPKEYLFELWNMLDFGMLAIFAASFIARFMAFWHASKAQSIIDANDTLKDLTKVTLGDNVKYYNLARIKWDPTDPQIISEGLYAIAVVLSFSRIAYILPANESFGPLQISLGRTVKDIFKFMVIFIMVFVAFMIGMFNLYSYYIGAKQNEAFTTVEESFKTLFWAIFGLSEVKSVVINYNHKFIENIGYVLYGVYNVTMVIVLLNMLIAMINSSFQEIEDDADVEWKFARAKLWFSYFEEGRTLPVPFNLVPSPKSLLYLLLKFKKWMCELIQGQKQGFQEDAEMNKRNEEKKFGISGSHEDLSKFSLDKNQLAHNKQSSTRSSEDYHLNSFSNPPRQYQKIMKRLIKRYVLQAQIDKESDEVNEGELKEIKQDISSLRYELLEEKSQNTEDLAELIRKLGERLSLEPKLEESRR
# TRPC4 block = inhibitors of mouse TRPC4 channel. Q9QUQ5. HEK293 TRPC4beta/mu-opioid, DAMGO-evoked Fluo4 calcium flux; hits give low values. B-score at 10 µM. 0.39% of 300,000 active. AID 2247;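 active means B-score over 3 SD under the library average, no early fluorescence shift, positive overall ratio signal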
#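 Material: HEK293 cells with stable TRPC4beta plus mu-opioid receptor expression; probe or stimulus: DAMGO in two steps, submaximal then maximal; technique: Fluo4 calcium fluorescence by kinetic imaging, 5 s 1 Hz baseline; measure: integrated fluorescence ratio relative to baseline, converted to per-well B score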
# TRPC4 potent = TRPC4 (mouse) allosteric potentiation; HEK293 TRPC4beta/mu-opioid, DAMGO EC20, Fluo-4 Ca2+ flux; hits give high values; B-score at 10 µM; 0.42% of 310,000 active; AID 2227;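 active means B-score of calcium response area above 5 SD of library B-scores, with initial fluorescence ratio within 5 SD of library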;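 further: B-score of integrated fluorescence ratio over time as area under calcium response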
# TRPC6 inhibitor = inhibitors of mouse TRPC6 channel; 1.1% of 310,000 active; Q61143; HEK293-TRPC6, membrane potential dye, ACh-evoked depolarization; hits give low values; AID 2553; B-score at 10 µM;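 active means B-score under library mean minus 3 SD, initial fluorescence not abnormally high, positive integrated signal ratio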;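 further: B-score derived from integrated fluorescence ratio over the kinetic read; more negative B-score means stronger inhibition of depolarization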
# TRPC4 agonist = TRPC4 (mouse) channel activation; B-score at 10 µM; HEK293 TRPC4beta/mu-opioid, Fluo4 calcium fluorescence; hits give high values; 0.49% of 310,000 active; AID 2237;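 active means B-score above 5 SD of library B-scores, and initial fluorescence ratio not above library mean plus 5 SD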;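 further: positive B-score marks a calcium rise read as TRPC4 activation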
#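 System – HEK293 cells stably co-expressing mouse TRPC4beta and mu-opioid receptor · Signal – Fluo4 calcium-sensitive dye fluorescence, kinetic, 1 Hz baseline · Benchmarks – buffer (low) and maximal DAMGO (high) · Read-out – B score of integrated fluorescence ratio per well · Incubation – dye loading 45 min room temperature, 110 s kinetic read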
# TRPC4 sel inh 2 = second selectivity test of TRPC6 inhibitors: effect on mouse TRPC4 | shares compounds with TRPC6 inhibitor | HEK293 TRPC4/MOR, membrane potential dye fluorescence; channel activated by saturating DAMGO dose | inhibition, % at 10 µM | 42% of 920 active | AID 2776;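 active means compounds whose fluorescence signal differed from control wells by over 3 SD, either direction, in both duplicate plates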
# TRPC4 spec = selectivity of TRPC6 inhibitors: effect on mouse TRPC4. HEK293 TRPC4/mu-opioid, membrane potential fluorescence. AID 2777. 61% of 920 active. activity change, negative = inhibition, % at 10 µM. shares compounds with TRPC6 inhibitor;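 active means rise or fall in signal beyond 3 SD of buffer-only wells in both replicate plates, either sign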;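 further: integrated kinetic ratio of fluorescence range over baseline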
# HEK293 MPD ctr 2-1 = second counter-screen for TRPC6 inhibitors: parental HEK293 cells; AID 2779; signal change vs control, % at 10 µM; shares compounds with TRPC6 inhibitor; 31% of 920 active; parental HEK293 membrane potential dye fluorescence; maximal acetylcholine challenge after compound addition;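 active means membrane potential signal moving either way by over 3 SD of the maximum-effect control, in both duplicate plates, meaning non-specific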
# HEK293 MPD ctr-1 = counter-screen for TRPC6 inhibitors: effect in parental HEK293 cells | shares compounds with TRPC6 inhibitor | parental HEK293 membrane potential dye fluorescence | membrane potential signal change, % at 10 µM | 60% of 920 active | AID 2780;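 active means membrane potential signal shifting up or down by more than 3 SD of buffer-only wells, on both duplicate plates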
# HEK293 MPD ctr-2 = checks TRPC6 modulator effects in parental HEK293 cells; shares compounds with TRPC6 inhibitor; AID 488924; membrane potential signal change, % at 10 µM; 51% of 2,400 active; membrane potential dye fluorescence;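 active means membrane potential signal moves up or down beyond 5 SD from buffer-only wells, on both duplicate plates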
# HEK293 MPD ctr 2-2 = second check of TRPC6 modulator effects in parental HEK293 cells; shares compounds with TRPC6 inhibitor; membrane potential dye fluorescence; after compound, maximal acetylcholine stimulation; inhibition, % at 10 µM; 14% of 2,400 active; AID 488926;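 active means membrane potential signal drops by more than 5 SD from the mean control signal, in both duplicate plates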;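 further: plate controls were acetylcholine ECmax control wells for no effect and buffer only wells for full effect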
# TRPC4/MOR mod = mouse TRPC4 off-target activity of TRPC6 modulators. HEK293 TRPC4/mu-opioid, membrane potential fluorescence. shares compounds with TRPC6 inhibitor. 69% of 2,400 active. AID 488927. percent change from control (negative = decrease, positive = increase), % at 10 µM;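 active means membrane potential signal moved up or down beyond 5 SD of buffer control wells, in both duplicate plates, actives on both sides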;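 further: plate controls were assay buffer wells for no effect and DAMGO maximal-effect wells for full effect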
# TRPC4/MOR inh 2 = second selectivity test of TRPC6 modulators against mouse TRPC4 | shares compounds with TRPC6 inhibitor | HEK293 TRPC4/mu-opioid, membrane potential dye fluorescence; stimulated with maximal-effect DAMGO | inhibition, % at 10 µM | 55% of 2,400 active | AID 488928;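 active means drop in membrane potential signal beyond 5 SD of the control wells in both duplicate plates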;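 further: TRPC4 counter screen for TRPC6 hits run under conditions tuned for TRPC6 not TRPC4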
# TRPC6 inh conf = mouse TRPC6 inhibitor confirmation | shares compounds with TRPC6 inhibitor | HEK293-TRPC6, membrane potential dye, ACh-evoked depolarization | inhibition, % at 10 µM | 43% of 3,300 active | AID 488960;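 active means fluorescence ratio falls more than 5 SD below the full-stimulation control mean, in both duplicate runs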;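 further: integrated fluorescence ratio of peak minus minimum over baseline after agonist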
# TRPC6 act conf = mouse TRPC6 activator confirmation; HEK293-TRPC6 membrane potential dye fluorescence, FDSS; 11% of 2,800 active; activation, % at 10 µM; shares compounds with TRPC6 inhibitor;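 active means ratio signal rise beyond 5 SD above unstimulated control wells' mean, seen in both duplicate runs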;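 further: plate controls were buffer EC0 wells for no effect and acetylcholine ECmax response for full effect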
# Numbers without * were called inactive; i = inactive; x = not tested or not shown.
SMILES,TRPC6 act,TRPC4 block,TRPC4 potent,TRPC6 inhibitor,TRPC4 agonist,TRPC4 sel inh 2,TRPC4 spec,HEK293 MPD ctr 2-1,HEK293 MPD ctr-1,TRPC6 inh conf,TRPC6 act conf,others
CCC(C)(C)n1nnnc1C(c1ccc2ncccc2c1)N1CCCCCC1 (stereo not drawn),i,i,i,-5.1*,i,x,x,x,x,i,x,HEK293 MPD ctr-2=i;HEK293 MPD ctr 2-2=i;TRPC4/MOR mod=28%*;TRPC4/MOR inh 2=33%*
CCN(CC)CCNC(=O)c1ccc(NC(=O)c2cccc(S(=O)(=O)Nc3ccc(C)cc3)c2)cc1,i,i,i,-9.7*,i,i,i,41%*,i,56%*,i,
CN1CCc2c(C#N)c(N3CCOCC3)nc(NCC3CCCO3)c2C1 (stereo not drawn),i,i,i,i,i,x,x,x,x,x,x,
COc1ccc(-c2sc(Nc3ccccc3)n[n+]2-c2ccc(F)cc2)c(C)c1C,i,i,i,-5.4*,i,x,x,x,x,i,i,HEK293 MPD ctr-2=i;HEK293 MPD ctr 2-2=i;TRPC4/MOR mod=i;TRPC4/MOR inh 2=63%*
O=C(CNC1CCCC1)Nc1ccc(N2CCCCCC2)cc1,i,i,i,-5.3*,i,x,x,x,x,66%*,i,HEK293 MPD ctr-2=i;HEK293 MPD ctr 2-2=i;TRPC4/MOR mod=-13%*;TRPC4/MOR inh 2=66%*
Cc1ccc(-c2nc(NCc3cccnc3)c3ccccc3n2)cc1,i,i,i,i,i,x,x,x,x,x,x,
CCOC(=O)C1(CC2CCCCO2)CCN(S(=O)(=O)c2ccccc2)CC1 (stereo not drawn),i,i,i,i,i,x,x,x,x,x,x,
Cc1nc2cc(NCc3ccc(Cl)cc3)ccc2n1C,i,i,i,-7.1*,i,51%*,-15%*,i,-300%*,60%*,i,
COc1cccc(COC(=O)c2ccc3c(=O)n4c(nc3c2)CCC4)c1OC,i,i,i,i,i,x,x,x,x,x,x,
COc1ccc(-n2c(-c3ccc(Br)cc3)nc(=S)c3c2CCCC3)cc1,i,i,i,i,i,x,x,x,x,x,x,
Cc1ccccc1C(=O)Nc1ccc(C(=O)N/N=C/c2ccc(O)cc2)cc1,i,i,i,i,i,x,x,x,x,x,x,
COC(=O)C1=C(C)N(c2cc(C)cc(C)c2)/C(=C/c2ccc(O)cc2)C1=O,i,i,i,-7.7*,i,x,x,x,x,i,i,HEK293 MPD ctr-2=i;HEK293 MPD ctr 2-2=i;TRPC4/MOR mod=-16%*;TRPC4/MOR inh 2=67%*
c1ccc2c(N3CCCCCC3)nc(-c3ccncc3)nc2c1,i,i,i,i,i,x,x,x,x,x,x,
Cc1ccc2sc(NNC(=O)C3=COCCO3)nc2c1C,i,i,i,i,i,x,x,x,x,x,x,
Cc1cccc(Nc2cc(C)nc3ccccc23)c1,i,i,i,-6*,i,x,x,x,x,66%*,i,HEK293 MPD ctr-2=-140%*;HEK293 MPD ctr 2-2=60%*;TRPC4/MOR mod=-26%*;TRPC4/MOR inh 2=73%*
CN1CCc2c(c3ccccc3n2Cc2ccccc2)C1,i,i,i,-5.4*,i,x,x,x,x,i,x,HEK293 MPD ctr-2=141%*;HEK293 MPD ctr 2-2=i;TRPC4/MOR mod=18%*;TRPC4/MOR inh 2=64%*
CN(C)S(=O)(=O)c1ccc(C(=O)NCCSc2ccccc2)cc1,i,i,i,i,i,x,x,x,x,x,x,
CCN(C(=O)c1cccc(NC(=O)c2ccccc2)c1)C1CCCCC1,i,i,i,i,i,x,x,x,x,x,x,
Cc1ccc(NC(=O)C2CCN(S(=O)(=O)c3ccc4[nH]c(=O)oc4c3)CC2)cc1F,i,i,i,-5.8*,i,x,x,x,x,i,i,HEK293 MPD ctr-2=i;HEK293 MPD ctr 2-2=i;TRPC4/MOR mod=i;TRPC4/MOR inh 2=i
Cc1csc2ncnc(NCCc3ccccn3)c12,i,i,i,i,i,x,x,x,x,x,x,
Cc1ccc(/C=c2\sc3n(c2=O)CN(c2ccc(Br)cc2)CN=3)o1,i,i,i,-5.6*,i,x,x,x,x,i,i,HEK293 MPD ctr-2=i;HEK293 MPD ctr 2-2=i;TRPC4/MOR mod=i;TRPC4/MOR inh 2=i
CN(Cc1ccccc1)Cc1nc2c(c(=O)n(C)c(=O)n2C)n1Cc1ccc(F)cc1,i,i,i,i,i,x,x,x,x,x,x,
CCCOc1ccc(C(=O)CCN2CCCCC2)cc1,i,i,i,-5.4*,i,x,x,x,x,i,x,HEK293 MPD ctr-2=150%*;HEK293 MPD ctr 2-2=i;TRPC4/MOR mod=24%*;TRPC4/MOR inh 2=i
O=C(O)CCC(=O)N1CCN(c2ncccn2)CC1,i,i,i,i,i,x,x,x,x,x,x,
c1ccc(-c2cnnc(N3CCCCC3)n2)cc1,i,i,i,-6.9*,i,i,0.7%*,i,i,72%*,x,
COC(=O)c1cc(NC(=O)CSc2nnc(N)s2)ccc1Cl,i,i,i,-7.1*,i,x,x,x,x,i,i,HEK293 MPD ctr-2=i;HEK293 MPD ctr 2-2=i;TRPC4/MOR mod=i;TRPC4/MOR inh 2=i
CCCCN1C(=S)SC(C)(C)C1/[N+]([O-])=C/c1cccnc1 (stereo not drawn),i,i,i,-6.6*,i,i,i,i,i,57%*,x,
N#Cc1c2c(c(NCCCN3CCOCC3)n3c1nc1ccccc13)CCC2,i,i,i,-6*,i,x,x,x,x,46%*,i,HEK293 MPD ctr-2=-173%*;HEK293 MPD ctr 2-2=70%*;TRPC4/MOR mod=-36%*;TRPC4/MOR inh 2=52%*
CC(C)c1ccc(N2C(=O)CC(Sc3ncn[nH]3)C2=O)cc1 (stereo not drawn),i,i,i,i,i,x,x,x,x,x,x,
